{
  "source": "ChEMBL document CHEMBL5661979",
  "about": "“Pharmacological inhibition of BMK1 suppresses tumor growth through promyelocytic leukemia protein” (Cancer Cell, 2010)",
  "key": {"[1]": {"target": "Serine/threonine-protein kinase Nek7 (Homo sapiens, UniProt Q8TDX7)", "sequence (Q8TDX7 whole entry, looked up)": "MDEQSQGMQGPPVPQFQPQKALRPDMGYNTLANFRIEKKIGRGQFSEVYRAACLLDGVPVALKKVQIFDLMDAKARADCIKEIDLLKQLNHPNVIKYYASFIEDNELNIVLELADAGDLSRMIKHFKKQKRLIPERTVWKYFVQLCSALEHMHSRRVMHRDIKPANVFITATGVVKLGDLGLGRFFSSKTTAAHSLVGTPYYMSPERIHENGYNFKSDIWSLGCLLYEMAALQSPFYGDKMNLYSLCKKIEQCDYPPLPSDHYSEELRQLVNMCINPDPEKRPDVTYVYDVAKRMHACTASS", "assay": "Inhibition of NEK7 in human HeLa cells lysate at 10 uM pre incubated for 15 mins followed by ADP acyl phosphate probe addition and measured after 10 mins by LC-MS/MS analysis relative to control", "type": "subcellular", "conditions": "time 25.0 min"}, "[2]": {"target": "Epidermal growth factor receptor (Homo sapiens, UniProt P00533)", "sequence (P00533 whole entry)": "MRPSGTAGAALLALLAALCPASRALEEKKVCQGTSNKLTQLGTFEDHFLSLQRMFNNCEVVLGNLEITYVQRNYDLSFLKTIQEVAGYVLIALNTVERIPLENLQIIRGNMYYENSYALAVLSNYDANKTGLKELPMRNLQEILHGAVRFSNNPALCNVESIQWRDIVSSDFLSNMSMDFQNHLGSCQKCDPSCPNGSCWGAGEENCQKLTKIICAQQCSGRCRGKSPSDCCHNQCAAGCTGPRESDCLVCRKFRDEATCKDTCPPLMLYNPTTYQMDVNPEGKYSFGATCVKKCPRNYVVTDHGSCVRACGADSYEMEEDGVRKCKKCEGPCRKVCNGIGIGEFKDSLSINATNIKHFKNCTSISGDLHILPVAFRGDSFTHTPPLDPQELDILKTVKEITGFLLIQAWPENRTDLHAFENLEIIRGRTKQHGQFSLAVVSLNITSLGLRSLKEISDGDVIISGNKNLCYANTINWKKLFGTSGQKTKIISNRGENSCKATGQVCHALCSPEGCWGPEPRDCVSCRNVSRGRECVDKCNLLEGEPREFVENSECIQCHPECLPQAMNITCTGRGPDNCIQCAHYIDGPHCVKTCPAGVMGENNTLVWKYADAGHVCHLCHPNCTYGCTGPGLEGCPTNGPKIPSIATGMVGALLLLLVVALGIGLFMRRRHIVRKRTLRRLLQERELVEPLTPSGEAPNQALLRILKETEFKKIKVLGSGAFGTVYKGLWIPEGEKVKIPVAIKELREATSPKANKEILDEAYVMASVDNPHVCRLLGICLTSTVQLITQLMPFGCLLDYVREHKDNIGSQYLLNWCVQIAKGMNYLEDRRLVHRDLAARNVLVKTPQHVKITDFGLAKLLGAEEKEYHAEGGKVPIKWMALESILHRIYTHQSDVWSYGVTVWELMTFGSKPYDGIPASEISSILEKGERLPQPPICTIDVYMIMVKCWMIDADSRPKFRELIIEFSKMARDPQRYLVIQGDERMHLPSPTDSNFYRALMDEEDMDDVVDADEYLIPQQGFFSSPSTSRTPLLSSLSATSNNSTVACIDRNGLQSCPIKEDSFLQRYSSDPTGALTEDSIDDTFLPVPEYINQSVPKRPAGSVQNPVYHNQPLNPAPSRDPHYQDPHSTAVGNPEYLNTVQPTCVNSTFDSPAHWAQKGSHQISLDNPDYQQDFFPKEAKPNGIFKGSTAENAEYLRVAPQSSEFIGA", "assay": "Inhibition of EGFR in human HeLa cells lysate pre incubated for 15 mins followed by ADP acyl phosphate probe addition and measured after 10 mins by LC-MS/MS analysis", "type": "subcellular"}, "[3]": {"target": "1-phosphatidylinositol 3-phosphate 5-kinase (Homo sapiens, UniProt Q9Y2I7)", "sequence (Q9Y2I7 whole entry)": "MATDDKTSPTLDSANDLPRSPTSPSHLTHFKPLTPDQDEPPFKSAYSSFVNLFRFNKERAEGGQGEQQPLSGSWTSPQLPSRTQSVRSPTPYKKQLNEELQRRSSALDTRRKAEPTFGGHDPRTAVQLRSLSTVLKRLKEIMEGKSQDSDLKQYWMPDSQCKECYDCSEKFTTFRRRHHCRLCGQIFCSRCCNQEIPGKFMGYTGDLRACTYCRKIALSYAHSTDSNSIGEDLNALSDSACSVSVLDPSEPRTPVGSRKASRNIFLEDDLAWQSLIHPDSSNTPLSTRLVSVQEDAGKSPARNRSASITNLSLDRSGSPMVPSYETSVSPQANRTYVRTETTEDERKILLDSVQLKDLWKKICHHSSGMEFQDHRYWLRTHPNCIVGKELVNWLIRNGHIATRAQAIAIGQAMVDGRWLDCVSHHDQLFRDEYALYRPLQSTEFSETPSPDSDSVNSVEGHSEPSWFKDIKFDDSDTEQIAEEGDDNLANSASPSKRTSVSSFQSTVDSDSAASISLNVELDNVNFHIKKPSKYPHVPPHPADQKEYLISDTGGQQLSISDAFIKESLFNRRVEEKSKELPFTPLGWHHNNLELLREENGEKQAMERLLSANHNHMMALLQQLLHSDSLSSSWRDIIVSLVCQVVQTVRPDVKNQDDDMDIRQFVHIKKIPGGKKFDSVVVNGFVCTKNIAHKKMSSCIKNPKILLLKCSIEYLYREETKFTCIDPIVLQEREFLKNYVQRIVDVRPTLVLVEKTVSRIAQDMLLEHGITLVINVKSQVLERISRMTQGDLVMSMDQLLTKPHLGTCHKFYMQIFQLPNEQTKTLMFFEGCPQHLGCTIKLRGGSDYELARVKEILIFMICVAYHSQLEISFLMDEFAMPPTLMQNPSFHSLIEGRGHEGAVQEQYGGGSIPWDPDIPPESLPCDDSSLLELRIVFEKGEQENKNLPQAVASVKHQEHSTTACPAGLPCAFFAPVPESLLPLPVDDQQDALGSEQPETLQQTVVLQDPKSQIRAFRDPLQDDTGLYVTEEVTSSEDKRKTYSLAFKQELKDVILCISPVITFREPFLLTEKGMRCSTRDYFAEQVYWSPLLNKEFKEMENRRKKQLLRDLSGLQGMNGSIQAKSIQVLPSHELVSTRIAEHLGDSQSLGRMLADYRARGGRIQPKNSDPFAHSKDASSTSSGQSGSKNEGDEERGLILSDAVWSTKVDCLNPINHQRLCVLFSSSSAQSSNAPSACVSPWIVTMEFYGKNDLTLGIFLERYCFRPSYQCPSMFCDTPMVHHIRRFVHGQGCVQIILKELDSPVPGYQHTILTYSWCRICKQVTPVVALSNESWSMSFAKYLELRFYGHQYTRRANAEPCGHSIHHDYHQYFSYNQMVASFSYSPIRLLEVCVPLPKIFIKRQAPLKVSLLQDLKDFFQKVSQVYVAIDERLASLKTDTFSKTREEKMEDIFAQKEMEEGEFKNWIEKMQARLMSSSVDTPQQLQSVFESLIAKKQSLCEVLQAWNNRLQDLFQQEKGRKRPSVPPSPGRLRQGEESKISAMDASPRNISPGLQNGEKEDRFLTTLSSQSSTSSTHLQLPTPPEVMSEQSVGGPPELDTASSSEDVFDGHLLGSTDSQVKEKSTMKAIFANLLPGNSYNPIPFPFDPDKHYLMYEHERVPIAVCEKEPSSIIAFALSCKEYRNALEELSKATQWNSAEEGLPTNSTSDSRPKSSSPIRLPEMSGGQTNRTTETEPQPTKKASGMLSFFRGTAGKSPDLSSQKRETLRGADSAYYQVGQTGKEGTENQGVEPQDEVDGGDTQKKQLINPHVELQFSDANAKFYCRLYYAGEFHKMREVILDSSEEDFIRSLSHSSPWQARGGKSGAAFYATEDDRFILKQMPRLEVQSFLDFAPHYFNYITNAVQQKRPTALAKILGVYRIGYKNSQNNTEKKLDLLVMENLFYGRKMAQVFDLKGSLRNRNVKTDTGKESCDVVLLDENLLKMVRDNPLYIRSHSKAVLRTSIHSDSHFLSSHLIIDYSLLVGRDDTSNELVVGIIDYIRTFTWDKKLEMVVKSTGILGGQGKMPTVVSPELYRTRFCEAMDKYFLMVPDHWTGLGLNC", "assay": "Inhibition of PIP5K3 in human HeLa cells lysate pre incubated for 15 mins followed by ATP acyl phosphate probe addition and measured after 10 mins by LC-MS/MS analysis", "type": "subcellular"}, "[4]": {"target": "T1, Serine/threonine-protein kinase Nek9 (Homo sapiens) (UniProt Q8TD19)", "T1 sequence (whole entry)": "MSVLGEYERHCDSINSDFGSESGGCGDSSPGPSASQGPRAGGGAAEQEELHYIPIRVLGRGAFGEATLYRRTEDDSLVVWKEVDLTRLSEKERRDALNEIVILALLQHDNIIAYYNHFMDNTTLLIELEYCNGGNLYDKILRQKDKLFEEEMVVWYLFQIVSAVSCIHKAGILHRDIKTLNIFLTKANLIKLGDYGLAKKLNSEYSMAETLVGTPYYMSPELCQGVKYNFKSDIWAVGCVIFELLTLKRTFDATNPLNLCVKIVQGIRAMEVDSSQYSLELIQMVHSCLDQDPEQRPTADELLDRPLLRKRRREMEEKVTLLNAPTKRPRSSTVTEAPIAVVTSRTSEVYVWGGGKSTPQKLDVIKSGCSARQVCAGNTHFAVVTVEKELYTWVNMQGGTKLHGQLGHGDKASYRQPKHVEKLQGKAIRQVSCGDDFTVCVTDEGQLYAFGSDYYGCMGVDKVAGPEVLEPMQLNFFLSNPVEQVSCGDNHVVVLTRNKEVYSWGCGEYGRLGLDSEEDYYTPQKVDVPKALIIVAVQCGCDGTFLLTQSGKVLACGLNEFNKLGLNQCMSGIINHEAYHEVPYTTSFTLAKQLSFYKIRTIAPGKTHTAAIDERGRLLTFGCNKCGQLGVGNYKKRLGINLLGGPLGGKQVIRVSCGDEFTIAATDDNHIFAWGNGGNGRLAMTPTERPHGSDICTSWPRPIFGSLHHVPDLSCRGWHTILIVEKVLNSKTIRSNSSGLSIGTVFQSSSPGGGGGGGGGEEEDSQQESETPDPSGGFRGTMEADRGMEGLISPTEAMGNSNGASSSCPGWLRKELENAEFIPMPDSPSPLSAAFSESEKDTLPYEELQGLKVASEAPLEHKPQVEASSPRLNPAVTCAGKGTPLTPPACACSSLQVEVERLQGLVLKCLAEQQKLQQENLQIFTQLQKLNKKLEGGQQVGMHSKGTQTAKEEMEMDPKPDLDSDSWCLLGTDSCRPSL", "assay": "Inhibition of NEK9 in human HeLa cells lysate at 50 uM pre incubated for 15 mins followed by ADP acyl phosphate probe addition and measured after 10 mins by LC-MS/MS analysis relative to control", "type": "subcellular", "conditions": "time 25.0 min"}, "[5]": {"assay": "Inhibition of SRPK1/2 in human HeLa cells lysate pre incubated for 15 mins followed by ADP acyl phosphate probe addition and measured after 10 mins by LC-MS/MS analysis", "type": "subcellular"}, "[6]": {"assay": "Tmax in Sprague-Dawley rat at 2 mg/kg, po measured up to 8 hrs by LC-MS/MS analysis", "type": "ADME, organism-based", "conditions": "in vivo"}, "[7]": {"target": "Mitogen-activated protein kinase kinase kinase 20 (Homo sapiens, UniProt Q9NYL2)", "assay": "Inhibition of ZAK in human HeLa cells lysate at 50 uM pre incubated for 15 mins followed by ATP acyl phosphate probe addition and measured after 10 mins by LC-MS/MS analysis relative to control", "type": "subcellular", "conditions": "time 25.0 min"}, "[8]": {"assay": "Inhibition of KHS1/2 in human HeLa cells lysate at 10 uM pre incubated for 15 mins followed by ATP acyl phosphate probe addition and measured after 10 mins by LC-MS/MS analysis relative to control", "conditions": "25 min, condition cancer"}, "Scaffold protein ILK": {"target": "Scaffold protein ILK (Homo sapiens, UniProt Q13418)", "sequence (Q13418 whole entry)": "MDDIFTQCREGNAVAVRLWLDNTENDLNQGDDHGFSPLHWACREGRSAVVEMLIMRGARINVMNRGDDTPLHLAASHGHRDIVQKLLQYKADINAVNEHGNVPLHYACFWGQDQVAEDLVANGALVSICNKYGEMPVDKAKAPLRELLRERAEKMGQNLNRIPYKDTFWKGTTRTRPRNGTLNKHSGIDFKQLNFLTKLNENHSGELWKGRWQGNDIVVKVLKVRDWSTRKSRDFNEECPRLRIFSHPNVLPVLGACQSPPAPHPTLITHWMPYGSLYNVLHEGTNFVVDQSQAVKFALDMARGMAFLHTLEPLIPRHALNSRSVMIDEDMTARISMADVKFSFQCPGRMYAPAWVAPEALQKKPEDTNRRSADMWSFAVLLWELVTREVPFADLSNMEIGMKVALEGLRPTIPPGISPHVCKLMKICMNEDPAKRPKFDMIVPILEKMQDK", "assay": "Inhibition of ILK in human HeLa cells lysate pre incubated for 15 mins followed by ATP acyl phosphate probe addition and measured after 10 mins by LC-MS/MS analysis", "type": "subcellular"}, "[9]": {"target": "Calcium/calmodulin-dependent protein kinase type II subunit delta (Homo sapiens, UniProt Q13557)", "sequence (Q13557 whole entry)": "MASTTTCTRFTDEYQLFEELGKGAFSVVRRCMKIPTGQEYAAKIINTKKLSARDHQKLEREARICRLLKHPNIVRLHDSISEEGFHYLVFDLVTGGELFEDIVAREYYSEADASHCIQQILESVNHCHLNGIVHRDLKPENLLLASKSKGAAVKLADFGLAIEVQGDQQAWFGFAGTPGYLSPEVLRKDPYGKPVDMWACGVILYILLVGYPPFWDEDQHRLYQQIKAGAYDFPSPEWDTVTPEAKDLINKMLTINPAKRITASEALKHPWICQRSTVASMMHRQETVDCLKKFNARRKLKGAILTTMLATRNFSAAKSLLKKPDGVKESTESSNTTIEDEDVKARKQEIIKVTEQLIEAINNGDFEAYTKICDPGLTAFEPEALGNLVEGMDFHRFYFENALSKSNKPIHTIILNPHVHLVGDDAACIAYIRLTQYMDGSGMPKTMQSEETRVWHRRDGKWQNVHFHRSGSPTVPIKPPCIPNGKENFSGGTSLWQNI", "assay": "Inhibition of CAMK2d in human HeLa cells lysate at 50 uM pre incubated for 15 mins followed by ATP acyl phosphate probe addition and measured after 10 mins by LC-MS/MS analysis relative to control", "type": "subcellular", "conditions": "time 25.0 min", "summary_of_the_method": "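KiNativ-type profiling in HeLa lysate (5 mg/mL total protein). Lysate preincubated 15 min with inhibitor at 50, 10, 2, 0.8 or 0 μM, then ATP or ADP acylphosphate probe added (5 μM final) for 10 min. Reaction stopped with urea and analysed by targeted MS, using up to four fragment ions per kinase peptide-probe conjugate. % inhibition calculated against untreated lysate. Duplicate reactions.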"}, "[10]": {"target": "Dual specificity protein kinase CLK3 (Homo sapiens, UniProt P49761)", "sequence (P49761 whole entry)": "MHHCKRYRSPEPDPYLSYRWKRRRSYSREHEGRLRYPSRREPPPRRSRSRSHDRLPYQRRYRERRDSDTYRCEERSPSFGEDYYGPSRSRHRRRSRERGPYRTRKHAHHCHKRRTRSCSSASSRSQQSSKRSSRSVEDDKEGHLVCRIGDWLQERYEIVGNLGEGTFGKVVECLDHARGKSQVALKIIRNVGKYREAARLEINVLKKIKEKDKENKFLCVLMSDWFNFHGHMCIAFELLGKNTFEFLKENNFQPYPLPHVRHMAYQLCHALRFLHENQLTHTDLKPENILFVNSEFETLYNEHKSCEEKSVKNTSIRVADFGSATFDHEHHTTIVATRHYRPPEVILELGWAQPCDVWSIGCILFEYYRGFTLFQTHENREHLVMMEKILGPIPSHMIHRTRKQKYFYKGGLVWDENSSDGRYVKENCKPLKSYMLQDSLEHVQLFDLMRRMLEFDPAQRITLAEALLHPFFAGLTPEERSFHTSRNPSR", "assay": "Inhibition of CLK3 in human HeLa cells lysate pre incubated for 15 mins followed by ADP acyl phosphate probe addition and measured after 10 mins by LC-MS/MS analysis", "type": "subcellular"}, "[11]": {"target": "T2, Serine/threonine-protein kinase tousled-like 1 (Homo sapiens) (UniProt Q9UKI8)", "T2 sequence (whole entry)": "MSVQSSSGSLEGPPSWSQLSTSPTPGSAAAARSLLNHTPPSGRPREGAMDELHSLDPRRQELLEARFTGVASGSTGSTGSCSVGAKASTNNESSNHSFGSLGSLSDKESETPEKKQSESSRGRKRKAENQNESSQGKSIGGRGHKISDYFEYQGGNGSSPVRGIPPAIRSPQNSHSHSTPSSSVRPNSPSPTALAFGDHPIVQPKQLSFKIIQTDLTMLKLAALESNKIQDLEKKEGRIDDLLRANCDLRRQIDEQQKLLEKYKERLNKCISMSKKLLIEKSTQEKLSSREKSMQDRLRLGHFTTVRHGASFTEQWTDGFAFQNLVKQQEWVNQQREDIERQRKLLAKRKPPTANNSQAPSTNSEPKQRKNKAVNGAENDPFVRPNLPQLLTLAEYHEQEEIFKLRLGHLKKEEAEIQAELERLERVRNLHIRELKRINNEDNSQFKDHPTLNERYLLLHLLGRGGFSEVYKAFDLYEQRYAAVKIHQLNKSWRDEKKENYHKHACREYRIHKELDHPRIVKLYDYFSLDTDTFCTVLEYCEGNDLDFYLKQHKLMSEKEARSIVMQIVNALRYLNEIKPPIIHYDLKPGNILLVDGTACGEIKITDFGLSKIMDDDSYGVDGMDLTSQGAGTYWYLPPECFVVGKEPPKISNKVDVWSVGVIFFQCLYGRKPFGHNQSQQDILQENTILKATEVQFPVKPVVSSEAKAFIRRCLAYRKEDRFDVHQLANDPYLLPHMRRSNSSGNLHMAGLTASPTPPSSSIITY", "assay": "Inhibition of TLK1 in human HeLa cells lysate at 2 uM pre incubated for 15 mins followed by ADP acyl phosphate probe addition and measured after 10 mins by LC-MS/MS analysis relative to control", "type": "subcellular", "conditions": "time 25.0 min"}},
  "data": [
    {"compound": "CCOc1cc(N2CCC(O)CC2)ccc1Nc1ncc2c(n1)N(C)c1ccccc1C(=O)N2C", "values": [
      {"measurement": "inhibition", "setting": "[1]", "result": -7.9, "unit": "%"},
      {"measurement": "IC50", "setting": "[2]", "result": "> 50", "unit": "µM"},
      {"measurement": "IC50", "setting": "[3]", "result": "> 50", "unit": "µM"},
      {"measurement": "inhibition", "setting": "[4]", "result": 4.5, "unit": "%"},
      {"measurement": "IC50", "setting": "[5]", "result": "> 50", "unit": "µM"},
      {"measurement": "Tmax", "setting": "[6]", "result": 30, "unit": "min"},
      {"measurement": "inhibition", "setting": "[7]", "result": 33.3, "unit": "%"},
      {"measurement": "inhibition at 10 µM", "setting": "[8]", "result": -11.1, "unit": "%"},
      {"measurement": "IC50", "setting": "Scaffold protein ILK", "result": "> 50", "unit": "µM"},
      {"measurement": "inhibition", "setting": "[9]", "result": 40.8, "unit": "%"},
      {"measurement": "IC50", "setting": "[10]", "result": "> 50", "unit": "µM"},
      {"measurement": "inhibition", "setting": "[11]", "result": 7.3, "unit": "%"}
    ]}
  ]
}
